Measured values taken from publication PMC6803818 (Future Medicinal Chemistry, 2019).
“Also recorded” adds a separate entry of the source. Like-named read-outs stand apart in the source and are kept apart here. Each block holds one molecule with its values, some of them ahead of it.

Columns and labels:
[1] = system: cancer cell lines with homozygous Y220C mutation; details: cited from earlier work
[2] = target: p53-Y220C DBD (Homo sapiens, UniProt P04637, M133L/N239Y/N268D/V203A/Y220C); test: Isothermal titration calorimetry; type: binding
[3] = target: stabilized p53-Y220C DBD (Homo sapiens, UniProt P04637, M133L/N239Y/N268D/V203A/Y220C); test: Differential scanning fluorimetry; type: binding; details: compound concentration 250 μM, 8-μM protein
In short: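 Thermal shift by DSF used 8 μM stabilized human p53 DBD (residues 94–312, M133L/V203A/N239Y/N268D plus Y220C) with 10× SYPRO Orange. Buffer was 25 mM KPi pH 7.2, 150 mM NaCl, 1 mM TCEP, with 5% (v/v) DMSO final. Test compound was at 250 μM. ΔTm = Tm(mutant + ligand) − Tm(mutant), averaged over replicate runs.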

[4] = system: HUH-7 cells (homozygous p53-Y220C); test: Cell viability, 72 h incubation; type: cell-based, human; details: for p53-Y220C-dependent cell viability reduction: HUH-7 versus HUH-7 p53 KO
In short: (§1)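 HUH-7 (Y220C) cells and an isogenic CRISPR/Cas9 p53 knockout clone (HUH7-F1: codon-124 frameshift on one allele, deletion of residues 125–223 on the other) were exposed to 0.6–15 μM test compound for 72 h. Viability was read in quadruplicate and normalized to blank (=1) and no-cell (=0) controls. Data are mean ± SEM of triplicates, with a paired t-test comparing parental and knockout lines.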

[5] = Cell viability, 72 h incubation, isogenic knockout; type: cell-based, human; details: human
In short: as §1

[6] = system: NUGC-3 (Y220C) and NUGC-4 (wild-type p53); test: Cell viability of gastric cancer cell lines, 72 h; type: cell-based, human; details: NUGC-3 (Y220C) versus NUGC-4 (wild-type p53)
[7] = target: p53 Y220C DBD (94-312) (Homo sapiens, UniProt P04637, M133L/N239Y/N268D/V203A/Y220C); test: Light scattering assay, aggregation kinetics at 37°C; type: biochemical; details: for slowing of initial rate of Y220C aggregation relative to PK9318: 15 μM compound
[8] = target: p53 wild type (Homo sapiens, UniProt P04637); test: DSF with wild type p53 DBD; type: binding; details: same conditions as in Table 1 (250 μM)
In short: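 Thermal shift of the p53 DNA-binding domain (8 μM) with 10× SYPRO Orange in 25 mM KPi (pH 7.2), 150 mM NaCl, 1 mM TCEP, at 5% (v/v) final DMSO. Test compound was present at 250 μM. ΔTm = Tm (protein + ligand) − Tm (protein alone).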

[9] = system: HUH-7 p53 KO cells (HUH7-F1); test: Cell viability, 72 h incubation, isogenic knockout; type: cell-based, human; details: 0.6 to 15 μM, 72 h, HUH-7 p53 KO
In short: as §1

[10] = read-out: ITC KD, ¶ single measurement with ITC fit error, # mean of at least three independent measurements with SEM

Kd [2]: 62 ± 6.5 µM
Compound: CCOc1ccc2c3cc(CNC)ccc3n(CC)c2c1 [PK9295]

DSF ΔTM (°C) ([3]; 250 µM): 3.6 ± 0.2 °C
Compound: CCn1c2ccc(CNC)cc2c2ccc(-c3cccs3)cc21 [PK9318]
cell viability ([4]; 15 μM, 72 h, HUH-7): complete viability loss | concentration inducing viability loss ([4]; 72 h, HUH-7): ≥ 3.75 mM | p53-Y220C-dependent cell viability reduction ([4]; 72 h): p53-Y220C-dependent cell viability reduction was observed; also recorded: Y220C-mutant-specific viability reduction | viability at 7.5 µM ([4]; Homo sapiens, Huh-7, 72 h, read-out: cell viability): 58% | viability at 72 h, 7.5 µM [5]: 88% | viability at 72 h, 15 µM [5]: 40% | preferential viability reduction in p53-Y220C cells [6]: preferential viability reduction in p53-Y220C cells | lowering of initial aggregation rate versus no compound ([7]; 30 μM compound, 1:10 protein–ligand ratio): approximately sixfold lower initial aggregation rate

Kd [2, 10]: 4 µM | DSF ΔTM (°C) ([3]; 250 µM): 3.7 ± 0.0 °C
Compound: CCn1c2ccc(CNC)cc2c2ccc(-c3ccco3)cc21 [PK9320]
preferential viability reduction in p53-Y220C cells [6]: preferential viability reduction in p53-Y220C cells

Kd [2, 10]: 5.6 ± 1.1 µM
Compound: CCn1c2ccc(CNC)cc2c2ccc(-c3ccoc3)cc21 [PK9321]

slowing of initial rate of Y220C aggregation relative to PK9318 [7]: by a factor of two
Compound: CCn1c2ccc(CNC)cc2c2ccc(-c3ccc(C)s3)cc21 [PK9327]

Continued, molecule first:

Compound: Cn1cc(-c2ccccc2)c(-n2cccc2)n1 [PK7088]
effect in Y220C cancer cell lines [1]: induced a mutant-specific increase in the amount of correctly folded protein and upregulation of p53 target genes p21 and NOXA

Compound: CCn1c2ccc(CNC)cc2c2ccc(Br)cc21 [PK9284]
affinity increase compared with PK083 [2]: ca. tenfold | Kd [2, 10]: 14.2 ± 2 µM | DSF ΔTM (°C) [3]: 3.0 ± 0.1 °C

Compound: CCn1c2ccc(CNC)cc2c2ccc(-c3cscn3)cc21 [PK9323]
stabilization of the wild type in DSF [8]: neither the starting scaffold PK083 nor the second-generation carbazole PK9323 did show any stabilization of the wild type | preferential viability reduction in p53-Y220C cells [6]: preferential viability reduction in p53-Y220C cells

Compound: CCn1c2ccc(CNC)cc2c2ccc(-c3cc(C)cs3)cc21 [PK9328]
Kd [2, 10]: 1.7 ± 0.2 µM | cell viability ([4]; 7.5 μM, 72 h, HUH-7): complete viability loss | concentration inducing viability loss ([4]; 72 h, HUH-7): ≥ 3.75 mM | p53-Y220C-dependent cell viability reduction ([4]; 72 h): p53-Y220C-dependent cell viability reduction was observed | p53-Y220C-dependent cell viability reduction ([4]; 72 h, listed as PK3328): Y220C-mutant-specific viability reduction | viability at 72 h, 7.5 µM [5]: > 50% | preferential viability reduction in p53-Y220C cells [6]: preferential viability reduction in p53-Y220C cells | slowing of initial rate of Y220C aggregation relative to PK9318 [7]: by a factor of two

Compound: CCn1c2ccc(CNC)cc2c2ccc(-c3cc(C)c(C)s3)cc21 [PK9329]
effect on viability ([4]; 0.6 to 15 μM, 72 h, HUH-7): did not have a significant effect on the viability | p53-Y220C-dependent cell viability reduction ([4]; 72 h): did not show any p53-Y220C-dependent viability reduction | effect on viability [9]: did not have a significant effect on the viability
